TAAR1 agonist: agonists of human TAAR1. CHO RD-HGA16 TAAR1, Fluo-8 calcium fluorescence; vehicle wells 0%, saturating PEA agonist 100%. activation, % at 3 µM. actives 0.99% (n = 360,000). AID 624467;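 active = activation above the mean activation of all test compounds in the run plus 3 SD, cut at about 38% in these data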
Target sequence (Q96RJ0 whole entry, looked up): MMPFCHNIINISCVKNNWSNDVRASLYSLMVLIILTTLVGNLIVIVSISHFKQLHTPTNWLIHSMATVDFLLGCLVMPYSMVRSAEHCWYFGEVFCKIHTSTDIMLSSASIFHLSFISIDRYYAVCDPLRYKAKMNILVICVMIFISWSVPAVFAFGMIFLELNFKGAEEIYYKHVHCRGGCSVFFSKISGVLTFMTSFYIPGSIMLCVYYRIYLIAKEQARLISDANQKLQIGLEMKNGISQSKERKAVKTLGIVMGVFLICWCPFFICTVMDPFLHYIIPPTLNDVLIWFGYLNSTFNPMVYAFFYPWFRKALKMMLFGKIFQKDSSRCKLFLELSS
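Test system: RD-HGA16 (CHO) cells co-expressing Gα16 and hTAAR1 / Benchmarks: DMSO vehicle as 0%, PEA at EC100 as 100% / Repeats: no replicates (n 1) / Measure: % activation from peak over basal fluorescence ratio, DMSO-to-PEA scaled / Timing: 17-24 h plating, Fluo-8 75 min 37 °C, 30 min RT / Technique: kinetic Fluo-8 calcium fluorescence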
core dimer inh: blocks dimerization of HCV core protein; TR-FRET GST/Flag-core106 dimerization, 1536-well; inhibition, % at 5 µM; actives 0.33% (n = 300,000); AID 1899;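 active = inhibition above the mean of all tested compounds plus 3 SD, set per screening campaign, cut at about 45% in these data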
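Material: Tagged HCV core106 pair (GST and Flag) | Amount: GST-core106 13.5 nM, Flag-core106 17 nM | Medium: KF-containing HEPES buffer, pH 7.45, DTT, CHAPS, BSA | Reagent: Eu donor and XL665 acceptor anti-tag antibodies | Schedule: 4 h at 22.5 °C | Technique: Time-resolved FRET, ex 340 nm, em 617 and 671 nm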
rCAG RNA binder: binds r(CAG) RNA repeats. r(CAG) RNA repeat, TO-PRO-1 dye displacement fluorescence. inhibition, % at 3 µM. actives 1.3% (n = 370,000). AID 651821;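 active = inhibition above the plate cutoff, the mean of all test compounds on that plate plus 3 SD, cut at about 35% in these data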;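 also: 0% = DMSO alone and 100% = 100 µM mitoxantrone as full dye displacement; higher means more dye released from RNA so lower well fluorescence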
TAAR1 antagonist: antagonists of human TAAR1 | Q96RJ0 | CHO RD-HGA16 TAAR1, Fluo-8 calcium fluorescence, antagonist | inhibition, % at 3 µM | actives 1.5% (n = 360,000) | AID 624466;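 active = inhibition above a per-plate cutoff, the mean inhibition of test compounds on that plate plus 3 SD, cut at about 49% in these data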;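 also: 0% = DMSO plus EC80 beta-PEA response and 100% = DMSO alone without agonist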
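System: RD-HGA16 CHO cells with stable hTAAR1 and Gα16 | Probe or stimulus: EC80 β-phenethylamine stimulus | Dosing: 3 µM, single point | Times: Dye loading 75 min at 37 °C, then 30 min room temperature | Measured by: Fluo-8 calcium-sensitive fluorescence | Read-out basis: % inhibition of agonist calcium response | Replicates: n of 1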
HCV NS3 hel inh: inhibitors of Hepatitis C virus NS3 helicase; NS3 helicase DNA unwinding, Cy5 molecular beacon fluorescence; inhibition, % at 10.9 µM; actives 0.56% (n = 290,000);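 active = inhibition above the mean of all tested compounds plus 3 SD, set per campaign, cut at about 35% in these data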;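 also: 0% = DMSO wells and 100% = thioflavine S control wells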
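Measured by: Cy5 fluorescence, 0 and 60 min reads / Assay system: NS3 helicase fragment of HCV / Control set: low DMSO, high thioflavine S at 110 µM / Times: 1 h reaction at 25 °C, ATP-initiated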
An asterisk follows results filed as active; . = no result given. Compounds with a hit are over-represented: about 3.7% of the library has one in this group of screens.

SMILES	TAAR1 agonist	core dimer inh	rCAG RNA binder	TAAR1 antagonist	HCV NS3 hel inh
COc1ccc2nc(-c3ccccc3)cc(C(=O)OCC(=O)N3CCCCC3)c2c1	2.8	.	10.5	56.5*	.
Cc1ccc(OCc2nnc(SCC(=O)Nc3cccc4ccccc34)n2Cc2ccco2)cc1	.	.	4.5	.	.
O=c1cc(CSc2nnc(-c3cccs3)n2Cc2ccccc2)nc2sc3ccccc3n12	1.7	59.6*	6.3	41.8	0.1
CCOC(=O)[C@]12CCCC=C1N(CCc1ccc(OC)c(OC)c1)C(=O)[C@H](CC(=O)NCCc1ccccc1OC)C2	46.2*	.	2.9	3.2	.
COc1ccccc1NCCC(=O)OCC(=O)NCc1ccco1	-1.8	58.2*	15.8	4.6	10.2
CCCCCN1CCCCC(NC(=O)c2ccc(F)cc2)C1=O (stereo not drawn)	.	.	-1.3	.	.
COc1ccc(C(=O)Nc2cccc(/C(C)=N\NC(=O)c3ccoc3C)c2)cc1OC	12.8	.	-0.4	49.2*	-1.3
CCCc1cc(=O)oc2c3c(cc(OCC(=O)N[C@@H](C)C(=O)O)c12)OC(C)(C)CC3	1.5	-16.7	12.0	-12.2	22.6
C=CCn1c(Cc2cccs2)nnc1SCC(=O)Nc1ccc2c(c1)OCO2	.	.	2.5	.	.
COC(=O)C1=C(C)N(C)C(=NCc2cc(OC)c(OC)c(OC)c2)NC1c1ccc(Cl)cc1 (stereo not drawn)	0.8	.	8.9	-3.0	.
COc1cc2cc(C(=O)NCCc3c[nH]c4ccccc34)c(N)nc2cc1OC	52.2*	.	8.5	70.3*	.
COc1ccc(C2=CCN(C)C(=O)N2c2ccc([N+](=O)[O-])cc2)cc1	.	.	8.1	.	.
O=C(COC(=O)/C=C/c1cccc(F)c1)NC1CCCCC1	-0.9	.	1.3	0.2	.
O=C(N[C@H](Cc1ccccc1)C(=O)NCc1ccc2c(c1)OCO2)[C@H]1O[C@@H](n2ccc(=O)[nH]c2=O)[C@H](O)[C@@H]1O	0.7	.	2.6	-12.4	.
CCOC(=O)C1CCN(c2cc3c(cc2NC(=O)c2ccccc2Cl)n(C)c(=O)n3C)CC1	4.4	8.4	-5.7	55.8*	-6.8
N#CCC[C@H]1CC[C@]2(CCCN(c3ccccc3)C2)O1	.	.	-0.2	.	.
Cc1ccc(-c2csc(N=C(N)N)n2)c(C)c1	37.8*	-1.8	7.2	-29.0	-30.5
Nc1nc(SCC(=O)N2N=C3/C(=C/c4ccco4)CCCC3C2c2ccco2)n[nH]1 (stereo not drawn)	6.0	52.2*	18.2	-2.4	14.5
CC(Nc1nc(N2CCNCC2)nc2ccccc12)c1ccccc1 (stereo not drawn)	39.2*	-0.3	-1.8	39.2	-35.9
CCCC[C@H]1C2CC(OC(=O)NCCCC(=O)OCC)C(C2)[C@H]2CCCCN21 (stereo partly drawn)	.	.	1.0	.	.
O=C1NC[C@H](c2ccccc2)OC(=O)[C@H](Cc2ccc(F)cc2)CC/C=C/C[C@@H]1CC(=O)N(CCO)Cc1ccccc1	18.3	.	10.8	57.2*	.
C=CCN(c1ccccc1Cl)S(=O)(=O)c1cccc(C(=O)NCCc2ccc(OC)cc2)c1	4.7	14.1	5.5	60.6*	-12.3
COc1ccc(CC(=O)Nc2ccc(C(=O)NC(C)(C)C)cc2)cc1OC	7.7	-1.5	-3.5	-18.3	2.0
CCC1CCCCN1c1ccc([N+](=O)[O-])cc1/C=N/NC(=O)Cn1c2ccccc2c(=O)c2ccccc21 (stereo not drawn)	7.3	47.2*	2.5	-8.5	-0.1
Cc1ccc(-n2c(SCC(=O)Nc3ccc4cn[nH]c4c3)nnc2-c2ccccc2)cc1	.	.	5.8	.	.
SMILES	TAAR1 agonist	core dimer inh	rCAG RNA binder	TAAR1 antagonist	HCV NS3 hel inh
CC(C)(C)OC(=O)NCc1ccccc1/C=C/S(=O)(=O)NCc1ccccc1	.	.	0.5	.	.
Cc1nc2c(C(=O)NCCC3=CCCCC3)c[nH]n2c(=O)c1Cl	32.2	13.0	71.4*	-8.2	16.3
COc1ccc(CC(=O)NC(=S)Nc2ccc(S(=O)(=O)NC(C)(C)C)cc2)cc1	53.4*	17.3	2.6	31.0	-8.1
Cc1ccc2nc(C)c(CN3CCN(c4ccc([N+](=O)[O-])cc4Cl)CC3)n2c1	42.6*	9.6	-1.9	-11.7	-28.5
O=C(Nc1ncc(Cc2ccc(SC(F)F)cc2)s1)c1ccc(OC(F)F)cc1	45.9*	-3.6	6.9	-0.9	-1.2
Cc1cccc(NC(=O)CSc2nc3nc4c(cc3c(=O)n2-c2ccccc2)CCCC4)c1	1.7	-4.7	5.6	14.9	-4.5
O=C(c1ncn(Cc2ccccc2)c1C(=O)N1CCc2ccccc2C1)N1CCc2ccccc2C1	40.9*	.	-4.9	44.8	.
CCOC(=O)N1CCN(C(=O)C[C@H]2C(=O)N(Cc3ccc(OC)cc3)C3=CCCC[C@@]32C(=O)OCC)CC1	.	.	-1.5	.	.
Cc1cc(C(=O)Nc2cccc3c2O[C@H](CN(C)CC2CC2)[C@@H](C)CN([C@H](C)CO)C3=O)n(C)n1	43.0*	.	-10.3	14.2	.
C[C@H](CO)N1C[C@H](C)[C@@H](CN(C)CC2CC2)Oc2c(NC(=O)C3CC3)cccc2C1=O	6.6	.	-8.8	-4.6	.
CSC1=NSC2=NC(=O)/C(=C\c3cccs3)C(=N)N12	3.9	-5.1	12.6	2.4	30.3
COc1ccc(N2CCN(C(=O)c3ccc4c(c3)NC(=O)C(CSCc3ccc(C)cc3)N4)CC2)cc1 (stereo not drawn)	.	63.7*	.	.	15.8
Clc1ccccc1-c1nc2nc3ccccc3nc2n1-c1ccc2c(c1)OCO2	10.1	13.0	0.2	49.3*	-13.7
Cc1ccc(NC(=O)/C=C/c2ccc(S(=O)(=O)N3CCOCC3)cc2)cc1S(=O)(=O)N(C)C	21.7	.	11.4	66.5*	.
O=C(c1ccccc1)[C@@H]1[C@@H]2C(=O)N(c3ccc(F)cc3)C(=O)[C@@H]2C2CCCN21 (stereo partly drawn)	6.3	3.8	1.1	-2.9	6.4
Cc1nn(-c2ccccc2)c2c1C(c1ccc([N+](=O)[O-])cc1)N1C(=N2)C(=O)Nc2ccccc21 (stereo not drawn)	5.1	10.5	15.4	50.5*	9.6
CCC(C)N(c1nc(C)nc2c1nnn2Cc1ccccc1)C(C)CC (stereo not drawn)	.	.	-1.2	.	.
COc1ccc(-c2noc(CCC(=O)N3CCN(c4cccc(C(F)(F)F)c4)CC3)n2)cc1	6.5	-2.8	-3.0	32.3	1.0
CN1CCCC1CCSc1ncccc1-c1nc2ccccc2[nH]1 (stereo not drawn)	.	.	6.9	.	.
CCOC(=O)c1c(C)[nH]c(C(=O)Cn2nnc(-c3ccccc3)n2)c1C	10.1	9.0	4.9	11.9	14.8
COc1ccc(CNC(=O)CCNS(=O)(=O)c2ccc3[nH]c(=O)oc3c2)cc1	.	.	0.7	.	.
CCOC(=O)[C@@]12CN(C(=O)OC(C)(C)C)CC=C1N(Cc1ccc(OC)cc1)C(=O)[C@H]2CC(=O)N1CCN(C(=O)C2CC2)CC1	.	.	-0.4	.	.
NNC(=O)c1ccc(N2CCc3ccccc32)c([N+](=O)[O-])c1	-0.9	-10.4	9.0	54.8*	-3.1
COC(=O)c1cc2c(c3c4cc(C)ccc4n(S(=O)(=O)c4ccc(OC)cc4)c13)C(=O)N(Cc1ccc(C(F)(F)F)cc1)C2	0.2	.	11.7	-20.4	.
CS(=O)(=O)c1ccc(-c2cccc(NC(=O)COc3ccc(Cl)cc3)c2)nn1	11.2	-4.8	1.3	20.0	10.2
O=C1COc2ccc(C(=O)COC(=O)/C=C/c3ccc(Br)o3)cc2N1	2.5	84.3*	23.3	2.5	.
